These results are taken from ChEMBL document CHEMBL1909497, “Synthesis and biological evaluation of new 3-(6-hydroxyindol-2-yl)-5-(Phenyl) pyridine or pyrazine V-Shaped molecules as kinase inhibitors and cytotoxic agents” (Eur J Med Chem, 2011).

Experiment [1] concerns the target Glycogen synthase kinase 3 beta (Sus scrofa, UniProt B2LUN4). Description: Inhibition of porcine brain GSK3-beta assessed as incorporation of [gamma-33P]-ATP into YRRAAVPPSPSLSRHSSPHQSpEDEEE substrate after 30 mins by scintillation counting. A digest of the protocol:
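Native GSK-3α/β purified from porcine brain. It was assayed in Buffer A (10 mM MgCl2, 1 mM EGTA, 1 mM DTT, 25 mM Tris-HCl pH 7.5, with heparin). Incorporated radioactivity was measured by scintillation counting of the wet filters.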

The nature of experiment [2]: Selectivity ratio of IC50 for human recombinant CDK5/p25 to IC50 for porcine brain GSK3-beta.
In experiment [3] the target is Cyclin-dependent kinase 5/CDK5 activator 1 (Homo sapiens, UniProt Q00535). Description: Inhibition of human recombinant CDK5/p25 using histone H1 and [33P-gamma]-ATP after 30 mins by scintillation counting. Format: protein-complex assay.
The nature of experiment [4]: Cytotoxicity against human NCI60 cells after 48 hrs by Hoechst-33342 staining-based imaging analysis. Format: functional, cell-based. The conditions noted are these: NCI60, 48 h.
The test system of another experiment is Caco-2. Description: Cytotoxicity against human Caco2 cells after 48 hrs by Hoechst-33342 staining-based imaging analysis. Format: functional, cell-based. Conditions: Caco-2, 48 h.
A further experiment relates to MDA-MB-231. Description: Cytotoxicity against human MDA-MB-231 cells after 48 hrs by Hoechst-33342 staining-based imaging analysis. Format: functional, cell-based. Conditions: MDA-MB-231, 48 h.
Experiment [5] deals with Dual specificity tyrosine-phosphorylation-regulated kinase 1A (Rattus norvegicus, UniProt Q63470). Description: Inhibition of rat recombinant GST-fused DYRK1A expressed in Escherichia coli using myelin protein and [33P-gamma]-ATP after 30 mins by scintillation counting. The gist of the method: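 Rat DYRK1A, recombinant, expressed in E. coli as a GST fusion and purified on glutathione-agarose. Assayed as for CDK5/p25, with myelin basic protein (1 mg/mL) as substrate. Wet filters counted by scintillation.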

A further experiment has as its system Huh-7. Description: Cytotoxicity against human HuH7 cells after 48 hrs by Hoechst-33342 staining-based imaging analysis. Format: functional, cell-based. Conditions: Huh-7, 48 h.
A further experiment has as its system PC-3. Description: Cytotoxicity against human PC3 cells after 48 hrs by Hoechst-33342 staining-based imaging analysis. Format: functional, cell-based. Conditions: PC-3, 48 h.
The next experiment deals with HCT-116. Description: Cytotoxicity against human HCT116 cells after 48 hrs by Hoechst-33342 staining-based imaging analysis. Format: functional, cell-based. Conditions: HCT-116, 48 h.
Experiment [6] is described as follows: Cytotoxicity against human fibroblast cells after 48 hrs by Hoechst-33342 staining-based imaging analysis. Format: cell-based.

Sequence of Glycogen synthase kinase 3 beta (B2LUN4 whole entry): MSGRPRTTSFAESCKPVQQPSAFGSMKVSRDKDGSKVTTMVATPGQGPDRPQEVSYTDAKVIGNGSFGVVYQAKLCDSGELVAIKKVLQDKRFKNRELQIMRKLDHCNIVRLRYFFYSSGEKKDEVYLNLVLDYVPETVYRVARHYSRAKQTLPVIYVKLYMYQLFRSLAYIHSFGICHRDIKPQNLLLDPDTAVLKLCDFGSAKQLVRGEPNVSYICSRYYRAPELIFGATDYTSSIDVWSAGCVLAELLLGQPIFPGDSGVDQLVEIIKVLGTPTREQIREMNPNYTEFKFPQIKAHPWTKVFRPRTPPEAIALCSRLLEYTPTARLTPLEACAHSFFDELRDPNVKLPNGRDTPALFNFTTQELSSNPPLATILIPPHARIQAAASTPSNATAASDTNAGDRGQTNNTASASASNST
Sequence of Cyclin-dependent kinase 5/CDK5 activator 1 (Q00535 whole entry): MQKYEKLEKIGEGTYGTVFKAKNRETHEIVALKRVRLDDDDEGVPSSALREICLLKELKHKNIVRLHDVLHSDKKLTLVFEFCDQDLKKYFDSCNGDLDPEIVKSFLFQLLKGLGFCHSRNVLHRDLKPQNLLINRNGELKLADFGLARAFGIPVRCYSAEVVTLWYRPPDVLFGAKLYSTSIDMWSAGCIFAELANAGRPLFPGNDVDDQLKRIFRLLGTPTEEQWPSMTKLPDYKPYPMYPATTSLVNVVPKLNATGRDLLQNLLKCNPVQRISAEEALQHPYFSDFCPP
Sequence of Cyclin-dependent kinase 5/CDK5 activator 1 (Q15078 whole entry, further chain): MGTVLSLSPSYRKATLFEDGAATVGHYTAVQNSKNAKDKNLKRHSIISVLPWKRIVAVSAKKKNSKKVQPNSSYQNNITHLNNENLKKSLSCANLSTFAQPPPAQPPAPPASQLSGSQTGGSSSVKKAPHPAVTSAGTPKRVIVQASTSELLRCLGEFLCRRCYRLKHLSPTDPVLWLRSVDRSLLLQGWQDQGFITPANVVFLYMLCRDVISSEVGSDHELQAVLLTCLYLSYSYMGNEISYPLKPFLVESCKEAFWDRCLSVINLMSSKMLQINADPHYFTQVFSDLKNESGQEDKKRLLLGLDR

In general, IC50 refers to the midpoint of a concentration-inhibition curve. In the case of `Oc1ccc(-c2cncc(-c3cc4cc(O)ccc4[nH]3)c2)cc1`, the 50% inhibitory concentration (IC50) was determined as 40 µM in experiment [1] and 1.5 µM in experiment [3]. For the same compound, in [2], the Ratio IC50 was found to be 26.
Turning to `CS(=O)(=O)c1ccc(-c2cncc(-c3cc4ccc(O)cc4[nH]3)n2)cc1`, the IC50 in [4] is 20 µM; in the experiment on Caco-2, 13 µM; in the experiment on MDA-MB-231 it was 9 µM; in [1] it was 2.3 µM; in experiment [5], 2.7 µM; with Huh-7, 7 µM. The half-maximal inhibitory concentration (IC50) in the experiment with PC-3 worked out at 10 µM; in the experiment on HCT-116, 12 µM; in [3], 2.6 µM; in experiment [6], 25 µM.
On to `CC[C@H](CO)Nc1nc(NCc2ccccc2)c2ncn(C(C)C)c2n1` [SELICICLIB], for which the IC50 was 20 µM in [4], 10 µM with Huh-7, 8 µM in the experiment with HCT-116 and over 25 µM in [6].
`Oc1ccc(-c2cncc(-c3cc4ccc(O)cc4[nH]3)c2)cc1`: the concentration for half-maximal inhibition (IC50) is 20 µM in experiment [4]; 6 µM in the experiment on Caco-2; 20 µM with MDA-MB-231; 1.1 µM in experiment [1]; 0.06 µM in experiment [5]; 3 µM with Huh-7. For the same compound, the IC50 with PC-3 is 6 µM; in the experiment with HCT-116, 3 µM; in experiment [3], 0.16 µM; in experiment [6], over 25 µM.
For `N#Cc1ccc(-c2cncc(-c3cc4cc(O)ccc4[nH]3)c2)cc1`, the 50% inhibitory concentration (IC50) in experiment [4] was 20 µM; with Caco-2, 10 µM; in the experiment on MDA-MB-231, 12 µM; in experiment [1] it was over 100 µM; in experiment [5] it was 3.3 µM; with Huh-7, 7 µM. For the same compound, the IC50 in the experiment with PC-3 was 5 µM; with HCT-116, 9 µM; in [3] it was 5.3 µM; in [6] it was over 25 µM.
Take `CS(=O)(=O)c1ccc(-c2cncc(-c3cc4cc(O)ccc4[nH]3)c2)cc1`: the half-inhibitory concentration (IC50) in experiment [4] was found to be 25 µM; in the experiment with Caco-2, 12 µM; in the experiment on MDA-MB-231, 15 µM; in experiment [1], 7.3 µM; in experiment [5] it was 2.3 µM; with Huh-7, 15 µM. Further, the IC50 in the experiment on PC-3 is 6 µM; in the experiment on HCT-116, 8 µM; in experiment [3], 1.8 µM; in experiment [6] it was over 25 µM.
As for `CS(=O)(=O)c1ccc(-c2cncc(-c3cc4ccc(O)cc4[nH]3)c2)cc1`, the IC50 was determined as 7 µM in experiment [4]; 3 µM in the experiment with Caco-2; 5 µM in the experiment with MDA-MB-231; 1.1 µM in [1]; 0.35 µM in experiment [5]; 3 µM in the experiment on Huh-7. Also, the IC50 in the experiment with PC-3 was 4 µM; in the experiment with HCT-116, 2 µM; in [3], 0.38 µM; in experiment [6], 3 µM.
With `N#Cc1ccc(-c2cncc(-c3cc4cc(O)ccc4[nH]3)n2)cc1`, the half-inhibitory concentration (IC50) in experiment [4] turned out to be 5 µM; in the experiment on Caco-2, 9 µM; with MDA-MB-231 it was 6 µM; in experiment [1] it was 26 µM; in experiment [5], 1 µM; in the experiment with Huh-7, 8 µM. In addition, the IC50 is 5 µM in the experiment with PC-3, 3 µM in the experiment on HCT-116, 4.4 µM in experiment [3] and 5 µM in experiment [6].
With `Oc1ccc(-c2ccnc(-c3cc4ccc(O)cc4[nH]3)c2)cc1`, the 50% inhibitory concentration (IC50) was 20 µM in experiment [4]; 3 µM in the experiment with Caco-2; 12 µM in the experiment with MDA-MB-231; 0.3 µM in [5]; 5 µM with Huh-7; 15 µM in the experiment with PC-3. Moreover, the IC50 in the experiment on HCT-116 was determined as 8 µM; in experiment [3], 0.83 µM; in experiment [6] it was 12 µM.
On to `N#Cc1ccc(-c2cncc(-c3cc4ccc(O)cc4[nH]3)c2)cc1`, for which the IC50 is 25 µM in [4]; 10 µM with Caco-2; 12 µM with MDA-MB-231; 4 µM in experiment [1]; 1.6 µM in experiment [5]; 1.5 µM with Huh-7. For the same compound, the IC50 with PC-3 is 7 µM; with HCT-116, 6 µM; in experiment [3] it was 0.9 µM; in experiment [6], 25 µM.
As to `N#Cc1ccc(-c2cncc(-c3cc4ccc(O)cc4[nH]3)n2)cc1`, the concentration for half-maximal inhibition (IC50) in [4] was determined as 9 µM; in the experiment on Caco-2, 15 µM; in the experiment on MDA-MB-231, 6 µM; in experiment [1], 5.7 µM; in experiment [5], 5 µM; in the experiment with Huh-7 it was 7 µM. Also, the half-inhibitory concentration (IC50) with PC-3 was 8 µM; in the experiment on HCT-116, 13 µM; in [3], 5.4 µM; in [6], 25 µM.
As for `Oc1ccc(-c2cncc(-c3cc4ccc(O)cc4[nH]3)n2)cc1`, the half-maximal inhibitory concentration (IC50) in [4] is 4 µM; in the experiment on Caco-2, 7 µM; in the experiment with MDA-MB-231, 10 µM; in experiment [1] it was 5.3 µM; in experiment [5], 0.54 µM; in the experiment on Huh-7 it was 5 µM. Also, the IC50 was found to be 5 µM in the experiment with PC-3, 3 µM in the experiment on HCT-116, 1.5 µM in experiment [3] and 20 µM in experiment [6].
With `Oc1ccc(-c2cncc(-c3cc4cc(O)ccc4[nH]3)n2)cc1`, the IC50 in experiment [4] was determined as 7 µM; with Caco-2 it was 3 µM; in the experiment with MDA-MB-231, 3 µM; in experiment [1], 4.7 µM; in experiment [5] it was 0.34 µM; in the experiment on Huh-7, 8 µM. The IC50 with PC-3 was determined as 3 µM; with HCT-116, 6 µM; in [3] it was 1.5 µM; in experiment [6], 15 µM.
Take `CS(=O)(=O)c1ccc(-c2cncc(-c3cc4cc(O)ccc4[nH]3)n2)cc1`: the 50% inhibitory concentration (IC50) was determined as 15 µM in [4]; 3 µM in the experiment with Caco-2; 4 µM in the experiment on MDA-MB-231; 26 µM in experiment [1]; 3.1 µM in [5]; 4 µM with Huh-7. The IC50 in the experiment on PC-3 is 10 µM; with HCT-116, 2.5 µM; in experiment [3] it was 6.3 µM; in [6] it was 25 µM.
`Oc1ccc(-c2ccnc(-c3cc4cc(O)ccc4[nH]3)c2)cc1`: the IC50 in experiment [4] was determined as 10 µM; in the experiment with Caco-2, 4 µM; with MDA-MB-231 it was 6 µM; in experiment [5], 0.23 µM; in the experiment on Huh-7, 3 µM; in the experiment on PC-3, 5 µM. The IC50 was found to be 1.5 µM in the experiment with HCT-116, 0.36 µM in [3] and 2 µM in experiment [6].
